Screening results deposited in PubChem by SRMLSC.
HCT116 PTEN-null = PTEN-deleted cell growth suppression | HCT116 PTEN-null viability, CellTiter-Glo, 60 h; active compounds read low | viability, % at 10 µM | 140,000 compounds, 1.2% hits | AID 827;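 active = viability at or below a set limit, 4 SD under the median of all tested compounds, cut at about 3.7% in these data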;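 note: PTEN knockout HCT116 line with beta catenin targeted HCT116 as companion control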
HUVEC prolif 384 = human endothelial cell proliferation inhibition; HUVEC proliferation, CellTiter-Glo luminescence, 72 h; active compounds read low; viability, % at 10 µM (by protocol); 86,000 compounds, 1.1% hits;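 active = viability at or below 30%; inactive = viability above 30%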;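 note: 100% = median luminescence of DMSO-only cell control wells on each plate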
bCat KO growth = beta-catenin-lacking colon tumor cell growth suppression | HCT116 beta-catenin knockout viability, CellTiter-Glo, 60 h; active compounds read low | viability, % at 10 µM | 140,000 compounds, 1.5% hits;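 active = viability at or under a set limit, the compound median less 4 SD, cut at about 6% in these data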;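 note: 0% = Hyamine 1622 control at 20 µM and 100% = untreated cell control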
H69AR growth 86K = growth inhibitors of human H69AR lung tumor cells | 85,000 compounds, 6% hits | H69AR lung tumor viability, ATP luminescence, 72 h; active compounds read low | AID 598 | viability, % at 10 µM;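 active = viability at or below 40%; inactive = viability above 40%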;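 note: multidrug resistant small cell line overexpressing MRP-1 efflux transporter; 100% = mean luminescence of untreated control wells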
Fibroblast inh = blocks proliferation of human lung fibroblasts. 85,000 compounds, 1.1% hits. AID 719. viability, % at 10 µM. LL 47 human lung fibroblast viability, ATP luminescence; active compounds read low;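 active = viability at or below 50% in the single dose screen; inactive = viability above 50%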;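 note: compound exposure lasted 72 h before the ATP readout; 100% = median luminescence of untreated cell-only wells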
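Benchmarks: Cell-only wells, no compound | Test system: LL 47 human lung fibroblasts, passage 12 or lower | Input: 1,150 cells/well | Measured by: CellTiter-Glo luminescence measuring cellular ATP | Medium: IMEM, 15% FBS supplement | Schedule: Overnight attachment after seeding, then 72 h compound exposure at 37 °C | Doses: Compound addition at 0.1% DMSO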
An asterisk follows results filed as active; . = not tested or not shown. Many of the other results were omitted from the sample, so hits are more common in it than they were.

SMILES	HCT116 PTEN-null	HUVEC prolif 384	bCat KO growth	H69AR growth 86K	Fibroblast inh
COc1ccc2c(c1)nc1n2CN(CC2CCCO2)CN1Cc1ccccc1 (configuration not stated)	.	68.2	.	24.7*	86.5
CC1CCN(C(=O)C2CCN(S(=O)(=O)c3cccc4nonc34)CC2)CC1	88.2	.	90.5	.	.
O=C(NCc1cccnc1)c1ccc(COc2ccccc2Br)o1	63.2	63.4	78.2	72.2	92.0
CCCCCCn1c(SCC(=O)c2c(N)n(C)c(=O)n(C)c2=O)nc2ccccc21	46.8	50.1	50.8	24.1*	40.2*
Cc1ccc(S(=O)(=O)N(Cc2cc3cc4c(cc3[nH]c2=O)OCCO4)CC2CCCO2)cc1 (configuration not stated)	85.5	66.3	78.8	65.4	98.6
Cc1c(N=Cc2ccc(Br)s2)cccc1[N+](=O)[O-]	88.8	.	98.7	.	.
COc1ccc(C2CC23N=C(c2ccccc2)OC3=O)cc1 (configuration not stated)	97.1	.	95.4	.	.
COc1ccc(N2C(=O)CC(Sc3nnc(-c4ccccc4)o3)C2=O)cc1 (configuration not stated)	88.8	94.5	98.2	1.4*	2.2*
COc1ccc(N2CCN(C(=O)c3ccc(CS(=O)(=O)c4ccc(OC)cc4)o3)CC2)cc1	89.1	100.4	83.4	81.5	94.9
CCOC(=O)c1c(-c2ccccc2)oc2cc(CN(C)C)c(O)c(CN(C)C)c12	.	9.3*	.	10.3*	93.6
NC(=O)c1ccc(N=Cc2ccc([N+](=O)[O-])s2)cc1	1.3*	.	1.6*	.	.
CC(=O)Nc1ccccc1NC(=O)CN(C)S(=O)(=O)c1ccc(C)cc1	97.3	99.6	92.4	99.2	107.6
O=C1CCC/C(=N/NC(=O)C2CCN(S(=O)(=O)c3cccs3)CC2)C1	96.7	.	83.5	.	.
Cc1ccc(-n2nnnc2-c2cnoc2-c2cccc(F)c2)cc1	90.5	71.9	92.9	87.4	98.4
O=C(/C=C/c1ccccc1)NNC(=O)c1cccnc1	89.4	.	91.7	.	.
CC1=C(C)/C(=N/OC(=O)c2cccc([N+](=O)[O-])c2)C=CC1=O	1.7*	87.7	1.6*	10.9*	89.2
CSCC[C@H](NC(=O)OC(C)(C)C)c1nnc(SCC(=O)Nc2ccc(C)cc2C)o1	100.0	83.8	101.3	87.2	93.1
Cc1ccccc1NS(=O)(=O)c1ccc(N2CCCC2=O)cc1	27.5	63.4	18.4	25.8*	49.0*
O=C1/C(=C/c2cccnc2)CCC/C1=C\c1cccnc1	1.1*	.	1.9*	.	.
Cc1c(NC(=O)c2nn3c(C(F)(F)F)cc(-c4ccccc4)nc3c2Cl)c(=O)n(-c2ccccc2)n1C	74.7	.	74.7	.	.
CCOC(=O)c1[nH]c(C)c(C(=O)N2CCc3ccccc32)c1C	12.1	45.4	12.9	25.6*	48.9*
CC1CCc2c(sc(NC(=O)CSc3nnc(-c4ccccc4)o3)c2C#N)C1 (configuration not stated)	89.2	.	80.4	.	.
C#CCn1c(=NC(=O)c2ccc(S(=O)(=O)N3CCc4ccccc4C3)cc2)sc2cc(S(N)(=O)=O)ccc21	1.5*	.	1.4*	.	.
CNC(=O)Nc1cccc(C(F)(F)F)c1	92.6	97.8	95.8	101.9	94.2
Cc1ccc(C=Nc2ccccc2C(N)=O)o1	92.7	.	96.2	.	.
SMILES	HCT116 PTEN-null	HUVEC prolif 384	bCat KO growth	H69AR growth 86K	Fibroblast inh
Cc1cc(C)cc(N=Cc2ccc([N+](=O)[O-])s2)c1	1.8*	.	1.9*	.	.
CCOC(=O)C1CCN(CC(O)COc2ccc(C(C)(C)CC)cc2)CC1 (configuration not stated)	60.0	87.5	58.7	25.7*	97.5
COC(=O)c1cc(NC(=O)CC2SCCNC2=O)cc(C(=O)OC)c1 (configuration not stated)	107.4	102.9	104.0	85.9	108.4
CCOC(=O)c1ccc(Nc2nnc(C(C)(C)C)c(=O)[nH]2)cc1	44.4	54.7	49.8	2.6*	69.4
Cc1ccc(NC2=C(Cl)C(=O)OC2OC(=O)c2ccco2)cc1 (configuration not stated)	90.8	65.4	85.9	33.2*	92.1
O=C(O)CCNc1ccc2c(c1)OCCO2	113.0	100.5	102.6	97.4	86.3
CC(=O)n1cc(C(C[N+](=O)[O-])SCCN)c2ccccc21 (configuration not stated)	87.8	21.6*	77.0	1.6*	24.4*
Cc1ccccc1OCCCCn1cnc2ccccc21	21.4	46.3	17.2	74.1	103.0
CCN1CCN(CC(=O)Nc2sc3c(c2C#N)CCC(C)C3)CC1 (configuration not stated)	1.5*	78.9	1.4*	32.1*	91.9
CC(=O)N1c2ccccc2N(Cc2ccc(C)cc2C)C(=O)C1(C)C	12.4	50.0	12.3	23.4*	45.7*
O=C(CN1CCOCC1)Nc1ccc(OCc2ccccc2)cc1	81.2	85.7	85.8	6.9*	102.1
COC(=O)c1cc(OC)c(OC)cc1NC(=O)c1oc2ccccc2c1C	.	89.1	.	74.7	110.9
CCC(=O)OCCNc1cc(SCCC(=O)OC)c2nonc2c1[N+](=O)[O-]	67.4	.	67.4	.	.
CCOC(=O)N1CCC(n2c(SCC(=O)NCCC3=CCCCC3)nc3ccccc3c2=O)CC1	49.4	74.5	45.0	26.3*	88.1
Cc1ccc(OC(F)F)c(NC(=O)Nc2cccc(C(F)(F)F)c2)c1	17.4	43.4	22.7	2.4*	35.4*
Cc1ccc(-c2nc3cccnc3o2)cc1NC(=O)COc1ccc(C(C)(C)C)cc1	58.0	18.4*	67.1	43.6	81.6
O=C(CN1C(=O)S/C(=C/c2ccncc2)C1=O)N1CCOCC1	90.6	.	91.9	.	.
Cc1nc(N)sc1C(=O)N/N=C/c1c[nH]c2ccccc12	40.2	.	42.6	.	.
CC(C)(C)Nc1nc(NN)nc(NC(C)(C)C)n1	76.3	.	83.4	.	.
COc1ccc(Cn2c(CCC(=O)Nc3ccccc3)nc3cccnc32)cc1	104.5	75.1	92.9	88.7	95.3
CC(=O)c1c(C)[nH]c(C(=O)OCC(=O)Nc2ncc(Cl)c(C)c2Cl)c1C	97.7	94.4	95.8	85.3	.
CCOc1cc(-c2noc(-c3ccncc3)n2)cc(Br)c1OC	84.6	64.8	89.0	20.3*	109.2
C=CCn1c(SCc2c(C)noc2C)nc2sc(C)c(C)c2c1=O	26.1	51.5	26.3	19.5*	67.8
O=[N+]([O-])c1cc(S(=O)(=O)c2ccc(N3CCCCC3)c([N+](=O)[O-])c2)ccc1N1CCCCC1	65.0	.	59.5	.	.
CCOC(=O)N1CCN(S(=O)(=O)c2ccc(C(=O)Nc3nnc(C4CC4)o3)cc2)CC1	83.9	.	91.8	.	.
SMILES	HCT116 PTEN-null	HUVEC prolif 384	bCat KO growth	H69AR growth 86K	Fibroblast inh
O=C(CC1SCCNC1=O)Nc1cc(Cl)cc(Cl)c1 (configuration not stated)	96.7	88.4	95.5	87.6	47.4*
Cn1cc(SCC(=O)Nc2nc3ccccc3s2)c2ccccc21	75.6	10.5*	85.1	71.3	97.1
Cn1c(-c2ccc(C=O)s2)nc2c3ccccc3c3ccccc3c21	7.0	60.1	25.0	17.7*	88.8
Cc1ccc(S(=O)(=O)N2CCN(Cc3nc4ccccc4[nH]3)CC2)cc1C	91.0	101.0	82.8	35.0*	91.7
COc1ccccc1NC(=O)C1C2C=CC(O2)C1C(=O)O (configuration not stated)	97.2	92.0	92.0	93.1	49.7*
O=[N+]([O-])c1cc2oc3c(c2c(C=NCc2ccncc2)c1O)CCCC3	93.8	.	97.1	.	.
CC(C)OCCCNC(=O)CCSc1ccc(Cl)cc1	102.0	105.2	102.8	96.8	100.1
